Measurements pooled from the literature.
pEC50, pIC50: −log10 of the molar value.
Effect on: cell growth or viability

SMILES | cell line | test | conditions | quantity | result
COc1cc2c3c(n(CCCNCCO)c(=O)c2cc1OC)-c1nc2c(cc1C3=O)OCO2 | RPMI-8226 | MTS | 72 h | pIC50 | 6.25
C=C(F)C(=O)N1CCN(c2nc(OC[C@@H]3CCCN3C)nc3c2CCN(c2cccc4cccc(Cl)c24)C3)C[C@@H]1CC#N | TOV21G | ATP luminescence |  | pIC50 | < 5.00
COc1cccc2c1C(=O)c1c(O)c3c(c(O)c1C2=O)C[C@@](O)(C(=O)CO)C[C@@H]3O[C@H]1C[C@H](N)[C@H](O)[C@H](C)O1 | MDA-MB-157 | MTT | 72 h | pIC50 | 6.30
C=CC(=O)NC1CCN(c2ncc3ncnc(Nc4ccc(Oc5ccc6c(c5)ncn6C)c(C)c4)c3n2)CC1 | CAL-120 |  |  | pEC50 | 5.31
C=CC(=O)N1CCN(c2nc(=O)n(-c3c(C)ccnc3C(C)C)c3nc(-c4c(O)cccc4F)c(F)cc23)[C@@H](C)C1 | TOV21G | ATP luminescence |  | pIC50 | < 5.00
CCC[C@H]1NC(=O)[C@H](Cc2cc(Cl)ccc2-c2cnn(C)c2)N(C)C(=O)[C@H](CC(C)C)NC(=O)[C@@H](N(C)C(=O)[C@H](CCCCN2CCOCC2)NC(=O)[C@@H](c2cccnc2)C2CCCCC2)CCCCNC1=O | NCI-H69 | MTT | 5 days | GI50 | 5.2 µM
CCNCCCn1c2c(c3cc(OC)c(OC)cc3c1=O)C(=O)c1cc3c(nc1-2)OCO3 | RPMI-8226 | MTS | 72 h | pIC50 | 6.72
CCCN1C(=O)[C@H](CC(C)C)NC(=O)[C@@H](N(C)C(=O)[C@H](CC2CCC2)NC(=O)[C@@H]2C[C@@H](F)CN2C(=O)[C@@](C)(O)C(F)(F)F)CCCCNC(=O)C2(CC2)NC(=O)[C@@H]1Cc1cc(Cl)ccc1Cl | NCI-H69 | MTT | 5 days | GI50 | 0.006 µM
C[C@H](NC(=O)[C@H](CC(=O)NCC(C)(C)C)NC(=O)C(=O)c1c[nH]c2ccccc12)C(=O)NCc1ccc(F)cc1F | RPMI-8226 | MTS | 72 h | pIC50 | 4.94
